For two compounds, Activity results are on record in ChEMBL document CHEMBL4834471 (J Med Chem, 2021).

The test system of one series is Mus musculus. Nature of the series: Antiinflammatory activity in zymosan-induced CD-1 mouse peritonitis model assessed as reduction in LTC4 level at 3 mg/kg, po preincubated with compound for 60 mins followed by zymosan addition and measured after 30 mins by ELISA. The series is classed as functional, organism-based. The conditions noted are these: time 90.0 min. The gist of the method: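 Oral dosing at 3 mg/kg in zymosan-induced peritonitis; mice killed 30 min after zymosan; LTC4 in peritoneal exudate measured by ELISA; two-tailed unpaired t-test of log data.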
(In general: In an ELISA, binding on a coated surface is turned into a signal by an enzyme label.)

In a further series the test system is Monocyte. The experiment in a line: Cytotoxicity against human monocytes assessed as reduction in LDH release at 1 to 10 uM after 2 to 24 hrs by CytoTox96 nonradioactive assay. In kind it is cell-based. The conditions noted are these: dose lower 1 µM, time lower 2 hrs, dose upper 10 µM, time upper 24 hrs. The gist of the method: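 Monocytes at 4 × 10^5/mL in monocyte medium treated 2 or 24 h at 37 °C, 5% CO2, with 0.1% DMSO vehicle. LDH release measured by CytoTox 96 kit, with Triton X-100 (0.8%) defining maximum release.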
(In general: LDH leaks from cells whose membrane has failed.)

Molecules are shown by their SMILES. The source made the active and inactive calls. The calls are words filed in the database; no cut-off is given here.

Turning to `CC(c1cc2ccccc2s1)N(O)C(N)=O` (configuration not stated), the result with Mus musculus was inactive. As to `Cc1c(C)c2c(c(C)c1O)CC[C@@](C)(CCCC(C)CCCC(C)CCCC(C)C(=O)O)O2` (some centres not stated), the Activity entry in the series on Monocyte was “Non-Toxic”.
